Assay results from ChEMBL document CHEMBL1139543, “Antineoplastic agents. 445. Synthesis and evaluation of structural modifications of (Z)- and (E)-combretastatin A-41” (J Med Chem, 2005).
Converted amounts (≈) assume the structure as drawn.

System: FaDu
Test: Growth inhibition against human pharynx FADU cell line
Type: functional
Details: not given

SMILES | GI50
COc1ccc(/C=C\c2cc(OC)c(OC)c(OC)c2)cc1OCCN1CCN(C)CC1.Cl.Cl | 2.9 µg/mL
COc1ccc(/C=C/c2cc(OC)c(OC)c(OC)c2)cc1Br | 11.4 µg/mL (≈ 30.1 µM)
COc1ccc(/C=C/c2cc(OC)c(OC)c(OC)c2)cc1[N+](=O)[O-] | 3.8 µg/mL (≈ 11 µM)
COc1ccc(/C=C\c2cc(OC)c(OC)c(OC)c2)cc1[N+](=O)[O-] | 0.047 µg/mL (≈ 0.136 µM)
COc1ccc(/C=C\c2cc(OC)c(OC)c(OC)c2)cc1OCCOS(C)(=O)=O | 0.41 µg/mL (≈ 0.935 µM)
COc1ccc(/C=C\c2cc(OC)c(OC)c(OC)c2)cc1OCCN1CCOCC1.Cl | 0.53 µg/mL
COc1ccc(/C=C\c2cc(OC)c(OC)c(OC)c2)cc1Br | 0.0058 µg/mL (≈ 0.0153 µM)
COc1ccc(/C=C\c2cc(OC)c(OC)c(OC)c2)cc1OCCN(C)C.Cl | 0.47 µg/mL
COc1ccc(/C=C\c2cc(OC)c(OC)c(OC)c2)cc1N | 0.00053 µg/mL (≈ 0.00168 µM)
COc1ccc(/C=C\c2cc(OC)c(OC)c(OC)c2)cc1OCCO | 0.069 µg/mL (≈ 0.191 µM)
COc1ccc(/C=C\c2cc(OC)c(O)c(OC)c2)cc1O | 0.23 µg/mL (≈ 0.761 µM)
COc1ccc(/C=C\c2cc(OC)c(OC)c(OC)c2)cc1OCCCl | 4.6 µg/mL (≈ 12.1 µM)

System: NCI-H460
Test: Growth inhibition against human lung-NSC NCI-H460 cell line
Type: functional
Details: not given

SMILES | GI50
COc1ccc(/C=C\c2cc(OC)c(OC)c(OC)c2)cc1OCCN1CCN(C)CC1.Cl.Cl | 3.4 µg/mL
COc1ccc(/C=C/c2cc(OC)c(OC)c(OC)c2)cc1Br | 0.36 µg/mL (≈ 0.949 µM)
COc1ccc(/C=C\c2cc(OC)c(OC)c(OC)c2)cc1[N+](=O)[O-] | 0.0038 µg/mL (≈ 0.011 µM)
COc1ccc(/C=C\c2cc(OC)c(OC)c(OC)c2)cc1OCCOS(C)(=O)=O | 0.42 µg/mL (≈ 0.958 µM)
COc1ccc(/C=C\c2cc(OC)c(OC)c(OC)c2)cc1OCCN1CCOCC1.Cl | 0.41 µg/mL
COc1ccc(/C=C\c2cc(OC)c(OC)c(OC)c2)cc1Br | 0.033 µg/mL (≈ 0.087 µM)
COc1ccc(/C=C\c2cc(OC)c(OC)c(OC)c2)cc1OCCN(C)C.Cl | 0.34 µg/mL
COc1ccc(/C=C\c2cc(OC)c(OC)c(OC)c2)cc1N | 0.00033 µg/mL (≈ 0.00105 µM)
COc1ccc(/C=C\c2cc(OC)c(OC)c(OC)c2)cc1OCCO | 0.14 µg/mL (≈ 0.388 µM)
COc1ccc(/C=C\c2cc(OC)c(O)c(OC)c2)cc1O | 0.74 µg/mL (≈ 2.45 µM)
COc1ccc(/C=C\c2cc(OC)c(OC)c(OC)c2)cc1OCCCl | 3.7 µg/mL (≈ 9.77 µM)

System: DU-145
Test: Growth inhibition against human prostate cell line (DU-145)
Type: functional
Details: not given

SMILES | GI50
COc1ccc(/C=C\c2cc(OC)c(OC)c(OC)c2)cc1OCCN1CCN(C)CC1.Cl.Cl | 4.1 µg/mL
COc1ccc(/C=C/c2cc(OC)c(OC)c(OC)c2)cc1Br | 0.46 µg/mL (≈ 1.21 µM)
COc1ccc(/C=C/c2cc(OC)c(OC)c(OC)c2)cc1[N+](=O)[O-] | > 10 µg/mL
COc1ccc(/C=C\c2cc(OC)c(OC)c(OC)c2)cc1[N+](=O)[O-] | 0.047 µg/mL (≈ 0.136 µM)
COc1ccc(/C=C\c2cc(OC)c(OC)c(OC)c2)cc1OCCOS(C)(=O)=O | 0.59 µg/mL (≈ 1.35 µM)
COc1ccc(/C=C\c2cc(OC)c(OC)c(OC)c2)cc1OCCN1CCOCC1.Cl | 0.4 µg/mL
COc1ccc(/C=C\c2cc(OC)c(OC)c(OC)c2)cc1Br | 0.027 µg/mL (≈ 0.0712 µM)
COc1ccc(/C=C\c2cc(OC)c(OC)c(OC)c2)cc1OCCN(C)C.Cl | 0.38 µg/mL
COc1ccc(/C=C\c2cc(OC)c(OC)c(OC)c2)cc1N | 0.00033 µg/mL (≈ 0.00105 µM)
COc1ccc(/C=C\c2cc(OC)c(OC)c(OC)c2)cc1OCCO | 0.32 µg/mL (≈ 0.888 µM)
COc1ccc(/C=C\c2cc(OC)c(O)c(OC)c2)cc1O | 0.17 µg/mL (≈ 0.562 µM)
COc1ccc(/C=C\c2cc(OC)c(OC)c(OC)c2)cc1OCCCl | 3.4 µg/mL (≈ 8.97 µM)

System: SW-1736
Test: Growth inhibition against human thyroid cell line( SW 1736)
Type: functional
Details: not given

SMILES | GI50
COc1ccc(/C=C\c2cc(OC)c(OC)c(OC)c2)cc1OCCN1CCN(C)CC1.Cl.Cl | > 10 µg/mL
COc1ccc(/C=C/c2cc(OC)c(OC)c(OC)c2)cc1Br | 10.8 µg/mL (≈ 28.5 µM)
COc1ccc(/C=C/c2cc(OC)c(OC)c(OC)c2)cc1[N+](=O)[O-] | 2.8 µg/mL (≈ 8.11 µM)
COc1ccc(/C=C\c2cc(OC)c(OC)c(OC)c2)cc1[N+](=O)[O-] | 0.0067 µg/mL (≈ 0.0194 µM)
COc1ccc(/C=C\c2cc(OC)c(OC)c(OC)c2)cc1OCCOS(C)(=O)=O | 1 µg/mL (≈ 2.28 µM)
COc1ccc(/C=C\c2cc(OC)c(OC)c(OC)c2)cc1OCCN1CCOCC1.Cl | 0.97 µg/mL
COc1ccc(/C=C\c2cc(OC)c(OC)c(OC)c2)cc1Br | 0.034 µg/mL (≈ 0.0897 µM)
COc1ccc(/C=C\c2cc(OC)c(OC)c(OC)c2)cc1OCCN(C)C.Cl | 0.64 µg/mL
COc1ccc(/C=C\c2cc(OC)c(OC)c(OC)c2)cc1N | 0.0008 µg/mL (≈ 0.00254 µM)
COc1ccc(/C=C\c2cc(OC)c(OC)c(OC)c2)cc1OCCO | 0.28 µg/mL (≈ 0.777 µM)
COc1ccc(/C=C\c2cc(OC)c(O)c(OC)c2)cc1O | 3.4 µg/mL (≈ 11.2 µM)
COc1ccc(/C=C\c2cc(OC)c(OC)c(OC)c2)cc1OCCCl | 4.7 µg/mL (≈ 12.4 µM)

System: Neisseria gonorrhoeae
Test: Minimum inhibitory concentration against Neisseria gonorrhoeae was determined in the disk diffusion assay; value ranges from 50-100 ug/disk
Type: functional
Details: not given

SMILES | MIC
COc1ccc(/C=C\c2cc(OC)c(OC)c(OC)c2)cc1OCCN1CCOCC1.Cl | 100 ug/disk
COc1ccc(/C=C\c2cc(OC)c(OC)c(OC)c2)cc1OCCO | 100 ug/disk

System: Neisseria gonorrhoeae
Test: Minimum inhibitory concentration against Neisseria gonorrhoeae was determined in the disk diffusion assay; value ranges from 12.5-25 ug/disk
Type: functional
Details: not given

SMILES | MIC
COc1ccc(/C=C\c2cc(OC)c(O)c(OC)c2)cc1O | 25 ug/disk

System: P388
Test: Effective dose against murine P388 leukemia cell line
Type: functional
Details: Mus musculus, read-out: ED50 (the source's name)

SMILES | EC50
COc1ccc(/C=C\c2cc(OC)c(OC)c(OC)c2)cc1OCCN1CCN(C)CC1.Cl.Cl | 1.6 µg/mL
COc1ccc(/C=C/c2cc(OC)c(OC)c(OC)c2)cc1Br | 3.08 µg/mL (≈ 8.12 µM)
COc1ccc(/C=C/c2cc(OC)c(OC)c(OC)c2)cc1[N+](=O)[O-] | > 10 µg/mL
COc1ccc(/C=C\c2cc(OC)c(OC)c(OC)c2)cc1[N+](=O)[O-] | 2.4 µg/mL (≈ 6.95 µM)
COc1ccc(/C=C\c2cc(OC)c(OC)c(OC)c2)cc1OCCOS(C)(=O)=O | 2.87 µg/mL (≈ 6.55 µM)
COc1ccc(/C=C\c2cc(OC)c(OC)c(OC)c2)cc1OCCN1CCOCC1.Cl | 0.634 µg/mL
COc1ccc(/C=C\c2cc(OC)c(OC)c(OC)c2)cc1Br | 0.16 µg/mL (≈ 0.422 µM)
COc1ccc(/C=C\c2cc(OC)c(OC)c(OC)c2)cc1OCCN(C)C.Cl | 0.523 µg/mL
COc1ccc(/C=C\c2cc(OC)c(OC)c(OC)c2)cc1N | > 0.01 µg/mL
COc1ccc(/C=C\c2cc(OC)c(OC)c(OC)c2)cc1OCCO | 0.195 µg/mL (≈ 0.541 µM)
COc1ccc(/C=C\c2cc(OC)c(O)c(OC)c2)cc1O | 0.25 µg/mL (≈ 0.827 µM)
COc1ccc(/C=C\c2cc(OC)c(OC)c(OC)c2)cc1OCCCl | 2.9 µg/mL (≈ 7.65 µM)

Molecular target: Tubulin beta-1 chain (Homo sapiens, UniProt Q9H4B7)
Test: Inhibition of tubulin polymerization upon incubation for 20 min at 30 degree C
Details: not given
Outline: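 Purified tubulin at 10 µM (1.0 mg/mL) in 0.8 M monosodium glutamate, pH 6.6, with 4% (v/v) DMSO and varying compound concentrations. Preincubated 15 min at 37 °C, chilled on ice, then GTP (0.4 mM) added. Warmed from 0 °C to 30 °C, and assembly followed 20 min by turbidity at 350 nm. IC50 interpolated; at least two determinations; SD reported.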

Chain of Tubulin beta-1 chain (Q9H4B7 whole entry): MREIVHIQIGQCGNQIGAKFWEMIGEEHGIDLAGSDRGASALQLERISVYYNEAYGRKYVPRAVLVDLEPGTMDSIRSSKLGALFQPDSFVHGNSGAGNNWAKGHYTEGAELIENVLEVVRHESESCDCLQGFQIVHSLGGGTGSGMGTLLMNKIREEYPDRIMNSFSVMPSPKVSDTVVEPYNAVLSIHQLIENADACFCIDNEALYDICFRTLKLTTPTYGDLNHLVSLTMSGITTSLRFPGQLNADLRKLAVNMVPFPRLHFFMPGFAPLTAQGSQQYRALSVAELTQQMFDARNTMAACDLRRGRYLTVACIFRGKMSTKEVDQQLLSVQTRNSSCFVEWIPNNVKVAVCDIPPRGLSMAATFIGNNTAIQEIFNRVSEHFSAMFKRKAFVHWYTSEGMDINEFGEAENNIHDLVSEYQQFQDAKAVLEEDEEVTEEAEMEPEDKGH

SMILES | IC50
COc1ccc(/C=C\c2cc(OC)c(OC)c(OC)c2)cc1OCCN1CCN(C)CC1.Cl.Cl | > 40 µM
COc1ccc(/C=C/c2cc(OC)c(OC)c(OC)c2)cc1Br | 31 µM
COc1ccc(/C=C\c2cc(OC)c(OC)c(OC)c2)cc1[N+](=O)[O-] | 2.6 µM
COc1ccc(/C=C\c2cc(OC)c(OC)c(OC)c2)cc1OCCOS(C)(=O)=O | > 40 µM
COc1ccc(/C=C\c2cc(OC)c(OC)c(OC)c2)cc1OCCN1CCOCC1.Cl | > 40 µM
COc1ccc(/C=C\c2cc(OC)c(OC)c(OC)c2)cc1Br | 1.1 µM
COc1ccc(/C=C\c2cc(OC)c(OC)c(OC)c2)cc1OCCN(C)C.Cl | > 40 µM
COc1ccc(/C=C\c2cc(OC)c(OC)c(OC)c2)cc1OCCO | 2.8 µM
COc1ccc(/C=C\c2cc(OC)c(OC)c(OC)c2)cc1OCCCl | > 40 µM

System: SK-N-SH
Test: Growth inhibition against human neuroblastoma cell line (SK-N-SH)
Type: functional
Details: not given

SMILES | GI50
COc1ccc(/C=C\c2cc(OC)c(OC)c(OC)c2)cc1OCCN1CCN(C)CC1.Cl.Cl | 2.8 µg/mL
COc1ccc(/C=C/c2cc(OC)c(OC)c(OC)c2)cc1Br | 0.4 µg/mL (≈ 1.05 µM)
COc1ccc(/C=C/c2cc(OC)c(OC)c(OC)c2)cc1[N+](=O)[O-] | 7.3 µg/mL (≈ 21.1 µM)
COc1ccc(/C=C\c2cc(OC)c(OC)c(OC)c2)cc1[N+](=O)[O-] | 0.014 µg/mL (≈ 0.0405 µM)
COc1ccc(/C=C\c2cc(OC)c(OC)c(OC)c2)cc1OCCOS(C)(=O)=O | 3 µg/mL (≈ 6.84 µM)
COc1ccc(/C=C\c2cc(OC)c(OC)c(OC)c2)cc1OCCN1CCOCC1.Cl | 0.22 µg/mL
COc1ccc(/C=C\c2cc(OC)c(OC)c(OC)c2)cc1Br | 0.002 µg/mL (≈ 0.00527 µM)
COc1ccc(/C=C\c2cc(OC)c(OC)c(OC)c2)cc1OCCN(C)C.Cl | 0.21 µg/mL
COc1ccc(/C=C\c2cc(OC)c(OC)c(OC)c2)cc1N | 0.00023 µg/mL (≈ 0.000729 µM)
COc1ccc(/C=C\c2cc(OC)c(OC)c(OC)c2)cc1OCCO | 0.028 µg/mL (≈ 0.0777 µM)
COc1ccc(/C=C\c2cc(OC)c(O)c(OC)c2)cc1O | 0.19 µg/mL (≈ 0.628 µM)
COc1ccc(/C=C\c2cc(OC)c(OC)c(OC)c2)cc1OCCCl | 2 µg/mL (≈ 5.28 µM)

System: BXPC-3
Test: Growth inhibition against human pancreas carcinoma cell line (BxPC-3)
Type: functional
Details: not given

SMILES | GI50
COc1ccc(/C=C\c2cc(OC)c(OC)c(OC)c2)cc1OCCN1CCN(C)CC1.Cl.Cl | > 10 µg/mL
COc1ccc(/C=C/c2cc(OC)c(OC)c(OC)c2)cc1Br | 0.34 µg/mL (≈ 0.897 µM)
COc1ccc(/C=C/c2cc(OC)c(OC)c(OC)c2)cc1[N+](=O)[O-] | > 10 µg/mL
COc1ccc(/C=C\c2cc(OC)c(OC)c(OC)c2)cc1[N+](=O)[O-] | 0.029 µg/mL (≈ 0.084 µM)
COc1ccc(/C=C\c2cc(OC)c(OC)c(OC)c2)cc1OCCOS(C)(=O)=O | 2.7 µg/mL (≈ 6.16 µM)
COc1ccc(/C=C\c2cc(OC)c(OC)c(OC)c2)cc1OCCN1CCOCC1.Cl | 2.9 µg/mL
COc1ccc(/C=C\c2cc(OC)c(OC)c(OC)c2)cc1Br | 0.007 µg/mL (≈ 0.0185 µM)
COc1ccc(/C=C\c2cc(OC)c(OC)c(OC)c2)cc1OCCN(C)C.Cl | > 10 µg/mL
COc1ccc(/C=C\c2cc(OC)c(OC)c(OC)c2)cc1N | 0.00043 µg/mL (≈ 0.00136 µM)
COc1ccc(/C=C\c2cc(OC)c(OC)c(OC)c2)cc1OCCO | 0.045 µg/mL (≈ 0.125 µM)
COc1ccc(/C=C\c2cc(OC)c(O)c(OC)c2)cc1O | > 4 µg/mL
COc1ccc(/C=C\c2cc(OC)c(OC)c(OC)c2)cc1OCCCl | 2.7 µg/mL (≈ 7.13 µM)
